# Screening data: PubChem, several laboratories
# Only some compounds are listed: those with a hit (about 7.1% of all), similar ones and a draw of the others.
# H69AR inhibit: proliferation blockers of H69AR lung cancer cells, primary screen, cell-based, human, 86K library. H69AR lung tumor viability, ATP luminescence, 72 h; active compounds read low. viability, % at 10 µM. hit rate 6% among 85,000. AID 598, 2007;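 active means viability at or below 40%; inactive means viability above 40%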;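 further: multidrug resistant small cell line overexpressing MRP-1 efflux transporter; 100% = mean luminescence of untreated control wells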
# HCT116 bCat-KO: primary screen for growth suppressors in beta-catenin knockout HCT116 cells (colon tumor, human). hit rate 1.5% among 140,000. viability, % at 10 µM. HCT116 beta-catenin knockout viability, CellTiter-Glo, 60 h; active compounds read low;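 active means viability at or under a set limit, the compound median less 4 SD, cut at about 6% in these data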;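 further: 0% = Hyamine 1622 control at 20 µM and 100% = untreated cell control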
# HUVEC prolif 384: inhibitors of HUVEC proliferation, primary screen, cell-based, 384-well; viability, % at 10 µM (by protocol); CellTiter-Glo luminescence, 72 h; active compounds read low; hit rate 1.1% among 86,000; AID 648, 2007;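 active means viability at or below 30%; inactive means viability above 30%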;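 further: 100% = median luminescence of DMSO-only cell control wells on each plate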
# PTEN del growth: growth suppression of PTEN-null HCT116, primary screen, cell-based, CellTiter-Glo; HCT116 PTEN-null viability, 60 h; active compounds read low; viability, % at 10 µM; hit rate 1.2% among 140,000;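 active means viability at or below a set limit, 4 SD under the median of all tested compounds, cut at about 3.7% in these data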;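 further: PTEN knockout HCT116 line with beta catenin targeted HCT116 as companion control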
# Cav32 inh: Cav3.2 calcium influx blockers – cell-based, Fluo-4 calcium fluorescence, FDSS, MLSMR library, primary screen; Cav3.2-expressing cells; active compounds read low; B-score at 10 µM; hit rate 4% among 100,000;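 active means single-dose well whose peak fluorescence ratio is a statistical outlier from its plate by either plate-standardised score or position-corrected B-score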
# Lung fibro prol: antiproliferative effect on LL 47 fibroblasts – human, LL 47 cells, CellTiter-Glo luminescence, primary screen; LL 47 human lung fibroblast viability, ATP luminescence; active compounds read low; viability, % at 10 µM; hit rate 1.1% among 85,000; AID 719, 2007;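 active means viability at or below 50% in the single dose screen; inactive means viability above 50%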;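 further: compound exposure lasted 72 h before the ATP readout; 100% = median luminescence of untreated cell-only wells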
#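 Test system: LL 47 human lung fibroblasts / Incubation: 72 h compound exposure at 37 °C after overnight plating / Technique: luminescent ATP detection, CellTiter-Glo / Compound dosing: 0.1% DMSO in all compound wells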
# An asterisk follows results filed as active; x = no result given; ! = not active in a repeat.
SMILES,H69AR inhibit,HCT116 bCat-KO,HUVEC prolif 384,PTEN del growth,Cav32 inh,Lung fibro prol
COc1ccc(-n2c(C)nc3cc(C(=O)N4CCC5(CC4)OCCO5)ccc32)cc1,28.6*,47.5,79.8,45.2,0.646,91.6
CC(C)C(=O)c1cn(Cc2ccc(C#N)cc2)c2ccccc12,77.9,79.0,74.4,79.7,-5.65*,92.7
CN[C@H]1C[C@H]2O[C@@](C)([C@H]1OC)n1c3ccccc3c3c4c(c5c6ccccc6n2c5c31)C(=O)NC4,x,2.1*,x,1.2*,0.0921,x
CC/C(=C\C=C\[C@@H]1C=C[C@@H]2CCC[C@H]2[C@@H]1C(=O)c1ccc[nH]1)[C@@H]1O[C@@H]([C@@H](C)C(=O)O)CC[C@@H]1C,15.0*,18.8,12.4*,27.1,-8.53*,38.0*
O=C(COc1ccc(Cl)cc1)N1CCN(C/C=C/c2ccccc2)CC1,27.3*,68.2,83.6,65.8,-4.18,79.9
Cc1c(N=Nc2c(O)n(C)c(=O)n(C)c2=O)c(=O)n(-c2ccccc2)n1C,x,82.3,x,78.8,x,x
Cc1cccc(-n2c(/C=C/c3ccc([N+](=O)[O-])o3)nc3ccccc3c2=O)c1,x,0.8*,x,0.6*,x,x
N#CSCC(=O)N1c2ccccc2CCc2ccccc21,x,3.8*,x,2.5*,x,x
CC#CP(=O)(OCC)C(O)(c1ccccc1)C(F)(F)F (stereo not drawn),98.9,92.1,96.7,95.0,-0.156,98.5
Cc1nnc2n1-c1ccc(Cl)cc1C(c1ccccc1)=NC2,105.6,x,73.6,x,x,91.4
CN(C)c1ccc(N=Cc2c(O)n(CCC3=CCCCC3)c(=O)[nH]c2=O)cc1,10.1*,89.1,64.5,90.6,0.0795,99.4
COC(=O)C1=C(c2ccccc2)C[C@@H]2CC[C@H]1N2C(=O)N1CCC(O)CC1,x,x,x,x,0.735,x
O=C(Cn1ncc2c3ccccc3n(Cc3ccccc3)c2c1=O)N1CCC2(CC1)OCCO2,103.0,93.3,103.2,94.5,-10.8*,101.4
O=c1[nH]c(=S)n(Cc2ccc(F)cc2)c(O)c1/C=N/N1CCCCCC1,x,96.2,x,90.6,x,x
COC(=O)C1=C(c2ccccc2)C[C@@H]2CC[C@H]1N2C(=O)NC1CCCCC1,x,x,x,x,-1.77,x
CCN(CC)P(=O)(NC(=O)C(Cl)(Cl)Cl)N(CC)CC.[Cl-].[Cl-].[Cl-].[Nd+3],84.4,86.6,101.1,92.6,0.632,96.7
N#Cc1ccccc1Cn1cc(C(=O)C2CC2)c2ccccc21,54.1,70.4,85.5,74.2,-0.152,93.9
Cc1c2cnn(CC(=O)N3CCC4(CC3)OCCO4)c(=O)c2c(C)n1Cc1ccc(F)cc1,x,88.0,x,90.5,0.588,x
CCN(CC)CC(O)c1ccc(C2CCCC2)cc1 (stereo not drawn),x,70.6,x,83.3,x,x
CCC(=O)c1cn(Cc2ccccc2C#N)c2ccccc12,83.8,46.0,84.3,50.6,-1.89,70.7
Cc1c2ccncc2c(C)c2c1[nH]c1ccccc12,x,1.3*,x,0.9*,-4.4*,x
COC(=O)C1=C(c2cc3ccccc3s2)C[C@@H]2CC[C@H]1N2C(=O)NCc1ccc(C(F)(F)F)cc1,x,x,x,x,-2.91,x
O=C(N/N=C1/CN2CCC1CC2)c1cc2ccccc2cc1O,37.5*,76.0,107.5,75.3,-0.0212,75.0
CN1CCC(N(C)c2nc(-c3ccc([N+](=O)[O-])cc3)nc3ccccc23)CC1,x,1.5*,x,1.5*,x,x
Cc1c(N=Nc2c(O)n(Cc3ccccc3)c(=O)[nH]c2=O)c(=O)n(-c2ccccc2)n1C,x,9.4,x,8.2,x,x
SMILES,H69AR inhibit,HCT116 bCat-KO,HUVEC prolif 384,PTEN del growth,Cav32 inh,Lung fibro prol
O=C(c1ccco1)c1cn(Cc2ccccc2)c2ccccc12,50.1,81.3,86.8,69.8,-2.46,97.9
O=C(COc1ccccc1)N1CCN(C/C=C/c2ccccc2)CC1,65.1,82.1,90.8,79.9,-0.771,93.5
O=c1[nH]c(=O)n(CCC2=CCCCC2)c(O)c1C=NCCN1CCNCC1,90.4,85.8,100.0,96.0,x,98.2
O=C(c1ccco1)c1cn(Cc2ccccc2Cl)c2ccccc12,78.0,75.9,92.6,72.5,-6.05*,94.2
CCOP(=O)(C#CC(C)(C)C)C(O)(c1ccccc1)C(F)(F)F (stereo not drawn),96.6,105.5,100.8,92.5,-5.61*,102.7
Cc1ccnc(-n2c(-c3ccco3)nc3ccccc3c2=O)c1,92.6,92.9,101.7,105.8,0.262,91.7
CCN(CC)c1ccc(N=Cc2c(O)n(CCC3=CCCCC3)c(=O)[nH]c2=O)cc1,16.6*,58.5,70.7,47.1,-5.58*,88.5
COc1cc(C[C@@H](C)N)c(OC)cc1I,x,x,x,x,-0.0567,x
O=P(C(=Nc1ccc(Cl)cc1)N1CCOCC1)(N1CCOCC1)N1CCOCC1,91.1,95.3,98.7,88.9,1.07,90.9
Nc1ccccc1C(=O)OCC(=O)N1CCc2ccccc21,90.1,113.9,89.2,95.6,-0.164,108.3
N#Cc1ccccc1Cn1cc(C(=O)c2ccco2)c2ccccc21,74.0,69.1,89.8,63.4,-6.07*,91.8
Cc1cc2c(C(C)C)c(O)c(O)c(C=O)c2c(O)c1-c1c(C)cc2c(C(C)C)c(O)c(O)c(C=O)c2c1O,0.6*,4.8*,3.0*,1.9*!,-3.2,28.5*!
CN1CC[C@@H](c2ccc(F)cc2)[C@H](COc2ccc3c(c2)OCO3)C1,x,x,x,x,-1.67,x
c1ccc2cc3cc4ccccc4cc3cc2c1,100.9,x,89.6,x,x,85.2
CN1C(=O)C(=Cc2ccc(N3CCCCCC3)o2)C(=O)N(C)C1=S,x,79.4,x,86.4,-7.05*,x
COc1cccc(NC(=O)N2CCC3(CC2)OCCO3)c1,x,98.8,x,99.1,x,x
CC(=O)C1C2c3ccccc3O[C@@]1(C)N=c1s/c(=C/c3ccoc3)c(=O)n12 (stereo partly drawn),x,82.4,x,81.0,x,x
CC1(C)CC[C@]2(C)CC[C@]3(C)C4C[C@@H]5OO[C@@]6(O5)C(CCCC6(C)C)[C@]4(C)CC[C@@]3(C)C2C1 (stereo partly drawn),x,x,x,x,1.12,x
Cc1ccc(N2C(=O)NC(=O)C3(Cc4ccccc4N4CCN(c5ccccc5)CC43)C2=O)cc1 (stereo not drawn),82.5,74.2,85.6,66.4,-6.83*,95.4
O=C(NC1(C(F)(F)F)Oc2ccccc2O1)N1CCC2(CC1)OCCO2,16.7*,51.3,81.1,61.0,1.38,101.1
O=[N+]([O-])c1ccc(N2CCCC2)cc1N/N=C1\CN2CCC1CC2,x,70.8,x,74.5,x,x
O=Cc1c(C(=O)O)n(Cc2ccc(Cl)cc2)c2ccccc12,x,90.0,x,85.8,x,x
O=[N+]([O-])NC1=NCN(Cc2ccco2)CN1Cc1ccco1,x,87.9,x,87.8,x,x
O=C(Cn1ncc2c3ccccc3n(Cc3ccccc3F)c2c1=O)N1CCC2(CC1)OCCO2,90.6,97.2,107.0,88.0,-8.58*,93.2
